Experimental data taken from ChEMBL document CHEMBL1926642, “Relevance of the C-5 position to schweinfurthin induced cytotoxicity” (2011).

Assays:
Type in all cases: functional
HL-60(TB) = experiment: Growth inhibition of human HL-60(TB) cells after 48 hrs by sulforhodamine B assay; details: HL-60, 48 h
Procedure, shortened: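 Run in the NCI 60 cell-line screen as the full 5-dose assay that follows initial single-dose testing; GI50 is read from the dose series.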

K562 = experiment: Growth inhibition of human K562 cells after 48 hrs by sulforhodamine B assay; details: K562, 48 h
RPMI-8226 = experiment: Growth inhibition of human RPMI8226 cells after 48 hrs by sulforhodamine B assay; details: RPMI-8226, 48 h
EKVX = experiment: Growth inhibition of human EKVX cells after 48 hrs by sulforhodamine B assay
NCI-H226 = experiment: Growth inhibition of human NCI-H226 cells after 48 hrs by sulforhodamine B assay; details: NCI-H226, 48 h
NCI-H322M = experiment: Growth inhibition of human NCI-H322M cells after 48 hrs by sulforhodamine B assay
NCI-H460 = experiment: Growth inhibition of human NCI-H460 cells after 48 hrs by sulforhodamine B assay; details: NCI-H460, 48 h
NCI-H522 = experiment: Growth inhibition of human NCI-H522 cells after 48 hrs by sulforhodamine B assay; details: NCI-H522, 48 h
COLO 205 = experiment: Growth inhibition of human COLO205 cells after 48 hrs by sulforhodamine B assay; details: COLO 205, 48 h
HCC 2998 = experiment: Growth inhibition of human HCC2998 cells after 48 hrs by sulforhodamine B assay; details: HCC 2998, 48 h
HCT-15 = experiment: Growth inhibition of human HCT15 cells after 48 hrs by sulforhodamine B assay; details: HCT-15, 48 h
KM12 = experiment: Growth inhibition of human KM12 cells after 48 hrs by sulforhodamine B assay; details: KM12, 48 h
SF-268 = experiment: Growth inhibition of human SF268 cells after 48 hrs by sulforhodamine B assay; details: SF-268, 48 h
SF-295 = experiment: Growth inhibition of human SF295 cells after 48 hrs by sulforhodamine B assay; details: SF-295, 48 h
SNB-19 = experiment: Growth inhibition of human SNB19 cells after 48 hrs by sulforhodamine B assay; details: SNB-19, 48 h
SNB-75 = experiment: Growth inhibition of human SNB75 cells after 48 hrs by sulforhodamine B assay; details: SNB-75, 48 h
LOX IMVI = experiment: Growth inhibition of human LOXIMVI cells after 48 hrs by sulforhodamine B assay
M14 = experiment: Growth inhibition of human M14 cells after 48 hrs by sulforhodamine B assay; details: M14, 48 h
SK-MEL-2 = experiment: Growth inhibition of human SK-MEL-2 cells after 48 hrs by sulforhodamine B assay; details: SK-MEL-2, 48 h
SK-MEL-28 = experiment: Growth inhibition of human SK-MEL-28 cells after 48 hrs by sulforhodamine B assay; details: SK-MEL-28, 48 h
SK-MEL-5 = experiment: Growth inhibition of human SK-MEL-5 cells after 48 hrs by sulforhodamine B assay; details: SK-MEL-5, 48 h
UACC-257 = experiment: Growth inhibition of human UACC257 cells after 48 hrs by sulforhodamine B assay; details: UACC-257, 48 h
UACC-62 = experiment: Growth inhibition of human UACC62 cells after 48 hrs by sulforhodamine B assay; details: UACC-62, 48 h
IGROV-1 = experiment: Growth inhibition of human IGROV1 cells after 48 hrs by sulforhodamine B assay; details: IGROV-1, 48 h
OVCAR-3 = experiment: Growth inhibition of human OVCAR3 cells after 48 hrs by sulforhodamine B assay; details: OVCAR-3, 48 h
OVCAR-4 = experiment: Growth inhibition of human OVCAR4 cells after 48 hrs by sulforhodamine B assay; details: OVCAR-4, 48 h
NCI/ADR-RES = experiment: Growth inhibition of human NCI/ADR-RES cells after 48 hrs by sulforhodamine B assay
SK-OV-3 = experiment: Growth inhibition of human SKOV3 cells after 48 hrs by sulforhodamine B assay; details: SK-OV-3, 48 h
786-0 = experiment: Growth inhibition of human 786-0 cells after 48 hrs by sulforhodamine B assay; details: 786-0, 48 h
CAKI-1 = experiment: Growth inhibition of human Caki1 cells after 48 hrs by sulforhodamine B assay; details: CAKI-1, 48 h
SN12C = experiment: Growth inhibition of human SN12C cells after 48 hrs by sulforhodamine B assay
T47D = experiment: Growth inhibition of human T47D cells after 48 hrs by sulforhodamine B assay
[1] = read-out: pLC50 (the source's name) (converted)

Structure (SMILES): COc1cc(/C=C/c2cc(O)c3c(c2)C[C@@H]2C(C)(C)[C@H](O)CC[C@@]2(C)O3)cc(O)c1C/C=C(\C)CCC=C(C)C
- GI50 (HL-60(TB)): 46.8 nM
- CC50 (HL-60(TB); [1]): 37.2 µM
- TGI (HL-60(TB); read-out: pTGI (converted)): 1450 nM
- GI50 (K562): 263 nM
- LC50 (K562): 100 µM
- TGI (K562; read-out: pTGI (converted)): 6.92 µM
- GI50 (RPMI-8226): 10.5 nM
- LC50 (RPMI-8226): 100 µM
- TGI (RPMI-8226; read-out: pTGI (converted)): 347 nM
- GI50 (EKVX): 977 nM
- LC50 (50% lethal concentration) (EKVX): 36.3 µM
- TGI (EKVX; read-out: pTGI (converted)): 10.2 µM
- GI50 (NCI-H226): 5.89 µM
- LC50 (NCI-H226): 55 µM
- TGI (NCI-H226; read-out: pTGI (converted)): 21.4 µM
- GI50 (NCI-H322M): 3.39 µM
- LC50 (NCI-H322M): 43.7 µM
- TGI (NCI-H322M; read-out: pTGI (converted)): 14.1 µM
- GI50 (NCI-H460): 339 nM
- LC50 (concentration killing 50% of cells) (NCI-H460): 64.6 µM
- TGI (NCI-H460; read-out: pTGI (converted)): 9.12 µM
- GI50 (NCI-H522): 1910 nM
- LC50 (NCI-H522): 52.5 µM
- TGI (NCI-H522; read-out: pTGI (converted)): 11 µM
- GI50 (COLO 205): 575 nM
- LC50 (COLO 205): 7.24 µM
- TGI (COLO 205; read-out: pTGI (converted)): 2240 nM
- GI50 (HCC 2998): 851 nM
- LC50 (HCC 2998): 9.33 µM
- TGI (HCC 2998; read-out: pTGI (converted)): 2950 nM
- GI50 (HCT-15): 1120 nM
- LC50 (HCT-15): 7.94 µM
- TGI (HCT-15; read-out: pTGI (converted)): 2950 nM
- GI50 (KM12): 1170 nM
- LC50 (KM12): 7.08 µM
- TGI (KM12; read-out: pTGI (converted)): 2880 nM
- GI50 (SF-268): 1350 nM
- LC50 (SF-268): 42.7 µM
- TGI (SF-268; read-out: pTGI (converted)): 5.13 µM
- LC50 (SF-295): 26.9 µM
- GI50 (SF-295; read-out: GI50): 22 nM
- GI50 (SF-295; read-out: pGI50 (converted)): 24 nM
- TGI (SF-295; read-out: pTGI (converted)): 195 nM
- GI50 (SNB-19): 2880 nM
- LC50 (SNB-19): 42.7 µM
- TGI (SNB-19; read-out: pTGI (converted)): 17.8 µM
- GI50 (SNB-75): 123 nM
- LC50 (SNB-75): 33.9 µM
- TGI (SNB-75; read-out: pTGI (converted)): 6.31 µM
- GI50 (LOX IMVI): 525 nM
- LC50 (LOX IMVI): 4.68 µM
- TGI (LOX IMVI; read-out: pTGI (converted)): 1910 nM
- GI50 (M14): 1100 nM
- LC50 (M14): 18.6 µM
- TGI (M14; read-out: pTGI (converted)): 3.47 µM
- GI50 (SK-MEL-2): 6.92 µM
- LC50 (SK-MEL-2): 56.2 µM
- TGI (SK-MEL-2; read-out: pTGI (converted)): 22.4 µM
- GI50 (SK-MEL-28): 1000 nM
- CC50 (SK-MEL-28; [1]): 7.94 µM
- TGI (SK-MEL-28; read-out: pTGI (converted)): 2750 nM
- GI50 (SK-MEL-5): 955 nM
- LC50 (SK-MEL-5): 5.37 µM
- TGI (SK-MEL-5; read-out: pTGI (converted)): 2290 nM
- GI50 (UACC-257): 7.59 µM
- LC50 (UACC-257): 61.7 µM
- TGI (UACC-257; read-out: pTGI (converted)): 23.4 µM
- GI50 (UACC-62): 204 nM
- LC50 (50% lethal concentration) (UACC-62): 7.41 µM
- TGI (UACC-62; read-out: pTGI (converted)): 794 nM
- GI50 (IGROV-1): 2090 nM
- LC50 (IGROV-1): 40.7 µM
- TGI (IGROV-1; read-out: pTGI (converted)): 11 µM
- GI50 (OVCAR-3): 1450 nM
- LC50 (OVCAR-3): 15.5 µM
- TGI (OVCAR-3; read-out: pTGI (converted)): 4.07 µM
- GI50 (OVCAR-4): 2630 nM
- LC50 (OVCAR-4): 63.1 µM
- TGI (OVCAR-4; read-out: pTGI (converted)): 19.1 µM
- GI50 (NCI/ADR-RES): 2570 nM
- LC50 (NCI/ADR-RES): 58.9 µM
- TGI (NCI/ADR-RES; read-out: pTGI (converted)): 10.2 µM
- GI50 (SK-OV-3): 1380 nM
- LC50 (SK-OV-3): 38 µM
- TGI (SK-OV-3; read-out: pTGI (converted)): 14.8 µM
- GI50 (786-0): 33.9 nM
- CC50 (786-0; [1]): 15.5 µM
- TGI (786-0; read-out: pTGI (converted)): 1450 nM
- GI50 (CAKI-1): 1700 nM
- LC50 (CAKI-1): 38.9 µM
- TGI (CAKI-1; read-out: pTGI (converted)): 6.76 µM
- GI50 (SN12C): 1510 nM
- LC50 (SN12C): 8.51 µM
- TGI (SN12C; read-out: pTGI (converted)): 3.63 µM
- GI50 (T47D): 1410 nM
- LC50 (T47D): 39.8 µM
- TGI (T47D; read-out: pTGI (converted)): 7.08 µM
